How the values were obtained:
[1] = Intratumoral drug concentration and distribution by MALDI-MSI in C26 tumors; assay type: in vivo, mouse; conditions: for intratumoral drug distribution (MALDI-MSI): C26 tumors, 100 mg/kg p.o. for two weeks
[2] = Intratumoral drug concentration and distribution by MALDI-MSI in C38 tumors; assay type: in vivo, mouse; conditions: 100 mg/kg p.o. for two weeks
[3] = test system: C38 mouse colorectal carcinoma; assay: In vivo growth inhibition of s.c. C38 tumors; conditions: C57Bl/6 mice, 100 mg/kg p.o. 5 times a week for two weeks; vs vehicle; P=0.0048
Method in brief: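 C38 fragments, kept by serial s.c. passage, cut into 5×5×5 mm cubes and implanted into the backs of anaesthetised 8-week-old female C57Bl/6 mice. Dosing started on day 13, once daily by feeding tube, 5 days/week. Vehicle was 2% carboxymethylcellulose with 2 mg/mL methyl-4-hydroxybenzoate, also given to controls. Calipers were used three times weekly, with volume = length × width² × π/6.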

C38 tumors = assay: Microvessel areas; assay type: in vivo, mouse; conditions: C38 model, 100 mg/kg p.o. for two weeks; P<0.03
desmin = assay: Pericyte desmin expression in C26 tumors; assay type: in vivo, mouse; conditions: C26 model, 100 mg/kg p.o. for two weeks; sunitinib P=0.0135, motesanib P<0.05
C26 tumors = assay: Intratumoral hypoxia; assay type: in vivo, mouse; conditions: C26 model, 100 mg/kg p.o. for two weeks; P=0.0152
PDGFRβ = conditions: ref [18]; cited from earlier work
[4] = test system: C38 mouse colorectal carcinoma; conditions: C57Bl/6 mice; previously published study; ref [38]; cited from earlier work

| SMILES | intratumoral drug distribution (MALDI-MSI) [1] | intratumoral drug distribution (MALDI-MSI) [2] | C38 tumor growth inhibition [3] | intratumoral microvessel areas (antivascular/antiangiogenic effect) (C38 tumors) | pericyte desmin expression (desmin) | rank of intratumoral concentration among the five RTKIs ([1]; mouse, in vivo, po, 100 mg/kg) | intratumoral hypoxia (C26 tumors) | IC50 value against PDGFRβ, rank among the tested RTKIs (PDGFRβ) | intratumoral drug concentration vs untreated controls ([2]; P=0.0006) | intratumoral vatalanib concentration ([2]; C57Bl/6 mice, P=0.0025 vs C26) [µmol/mL] | C38 tumor burdens [4] |
| --- | --- | --- | --- | --- | --- | --- | --- | --- | --- | --- | --- |
| CC1(C)CNc2cc(NC(=O)c3cccnc3NCc3ccncc3)ccc21 [motesanib] | inhomogeneous | trace-level | no significant tumor growth inhibitory | no significant | significantly decreased |  |  |  |  |  |  |
| Cc1ccc(Nc2nccc(N(C)c3ccc4c(C)n(C)nc4c3)n2)cc1S(N)(=O)=O [pazopanib] | inhomogeneous | trace-level | no significant tumor growth inhibitory | no significant |  |  |  |  |  |  |  |
| CNC(=O)c1cc(Oc2ccc(NC(=O)Nc3ccc(Cl)c(C(F)(F)F)c3)cc2)ccn1 [sorafenib] | Only traces | trace-level | no significant tumor growth inhibitory | no significant |  |  |  |  |  |  |  |
| CCN(CC)CCNC(=O)c1c(C)[nH]c(/C=C2\C(=O)Nc3ccc(F)cc32)c1C [sunitinib] | homogeneously distributed | well-distributed | significant antitumor | significant | suppressed | highest values | significantly increased | lowest IC50 value |  |  |  |
| Clc1ccc(Nc2nnc(Cc3ccncc3)c3ccccc23)cc1 [vatalanib] | Only traces | well-distributed | robust and significant growth-inhibitory effect | significant decrease |  |  |  |  | significantly higher | 0.116 | significantly decreased |

Source: publication PMC5197073 (Theranostics, 2017)
